We go through six molecules from paper PMC4540355 (Biochemistry, 2009).

The target in assay [1] is T1, skelemin binding to αIIbβ3 (Mus musculus, UniProt Q62234).
T1 sequence (Q62234 1113-1666): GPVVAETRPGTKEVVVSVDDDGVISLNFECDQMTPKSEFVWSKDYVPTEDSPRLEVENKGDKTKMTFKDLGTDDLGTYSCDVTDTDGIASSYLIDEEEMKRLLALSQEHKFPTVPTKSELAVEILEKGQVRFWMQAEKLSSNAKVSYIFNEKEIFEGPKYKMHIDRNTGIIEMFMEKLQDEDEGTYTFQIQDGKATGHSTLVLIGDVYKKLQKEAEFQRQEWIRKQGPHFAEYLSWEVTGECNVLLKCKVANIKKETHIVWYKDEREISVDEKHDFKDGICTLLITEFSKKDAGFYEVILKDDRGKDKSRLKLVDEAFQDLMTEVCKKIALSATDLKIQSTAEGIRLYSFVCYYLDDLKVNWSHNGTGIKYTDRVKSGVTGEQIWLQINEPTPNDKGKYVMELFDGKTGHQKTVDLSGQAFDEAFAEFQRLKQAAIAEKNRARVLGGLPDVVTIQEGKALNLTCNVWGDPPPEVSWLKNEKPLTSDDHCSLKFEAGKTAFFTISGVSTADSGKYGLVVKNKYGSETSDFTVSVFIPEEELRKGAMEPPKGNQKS
On the set-up: species or system human.

Assay [2] addresses T2, skelemin fragment (Mus musculus, UniProt Q62234).
T2 sequence (Q62234 1113-1666): T1 sequence (Q62234 1113-1666)
The experiment in a line: Solid-phase assay: binding of [125I]skelemin to peptides coated on wells. The note with it: wells coated with peptide 20 μg/mL, postcoated with 1% BSA. The essentials:
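Mouse skelemin fragment (residues 1113–1666) made as a GST fusion, cut free with thrombin and radioiodinated. Wells coated with wild-type or mutant αIIb 989–1008 peptide at 20 μg/mL, postcoated with 1% BSA, then given various concentrations of [125I]skelemin. Bound radioactivity counted.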

Assay [3] concerns the target T2, skelemin fragment. It is filed as binding. The essentials:
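CM5 chip carried amine-coupled skelemin fragment (~900 RU). αIIb 989–1008 peptide at 0, 10, 20, 40, 100 and 200 μM in HBS-P with 1 mM Ca2+ and 1 mM Mg2+, injected at 5 μL/min for 10 min. Signal corrected against an EDC/NHS-activated, ethanolamine-blocked blank cell. Kd from best fit to an interaction model.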

Assay [4] deals with fibrin monomer with both fibrinopeptides A and B cleaved (human) (UniProt P02671). The experiment in a line: solid-phase binding assay with 125I-labelled protein.
The target of assay [5] is fibrinogen D100 (100 kDa) fragment (human). Described as above.
The target in assay [6] is human fibrinogen, depleted of fibronectin and plasminogen (human) (UniProt P02671). Described as above.
In assay [7] the target is cellulose-bound αIIb 9-mer peptide with Arg997 substituted with Ala (human) (UniProt P08514). The experiment in a line: peptide or protein array.
Assay [8] addresses cellulose-bound αIIb 9-mer peptide with Arg995 substituted with Ala (human) (UniProt P08514). The experiment in a line: peptide or protein array.
Assay [9] concerns the target αIIb 9-mer peptides with mutations of Val990, Phe992, and Leu1000. The experiment in a line: peptide or protein array.
Assay [10] has as its target platelet integrin αIIbβ3 (human) (UniProt P05106). The experiment in a line: solid-phase binding assay with 125I-labelled protein.
For assay [11], the system named is αIIbβ3. It is filed as binding, human. To be noted: integrin adsorbed on plastic without ligand.
Assay [12] relates to αIIbβ3. It is filed as binding, human. The essentials: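 αIIbβ3 purified from human platelets on Concanavalin A-agarose. Passed at 0, 50, 100, 200 and 500 μg/mL in HBS-P with 1 mM Ca2+/Mg2+ over amine-coupled skelemin fragment (~900 RU), with a fibrinogen parallel cell (~1300 RU) checking resting state. For activation, DTT 3 mM final, 15 min at 4 °C, then extensive dialysis; activated integrin injected 5 min at 10 μL/min. Blank-cell corrected.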

Sequence of human fibrinogen, depleted of fibronectin and plasminogen (human) (P02671 36-866, chain 1 of 3): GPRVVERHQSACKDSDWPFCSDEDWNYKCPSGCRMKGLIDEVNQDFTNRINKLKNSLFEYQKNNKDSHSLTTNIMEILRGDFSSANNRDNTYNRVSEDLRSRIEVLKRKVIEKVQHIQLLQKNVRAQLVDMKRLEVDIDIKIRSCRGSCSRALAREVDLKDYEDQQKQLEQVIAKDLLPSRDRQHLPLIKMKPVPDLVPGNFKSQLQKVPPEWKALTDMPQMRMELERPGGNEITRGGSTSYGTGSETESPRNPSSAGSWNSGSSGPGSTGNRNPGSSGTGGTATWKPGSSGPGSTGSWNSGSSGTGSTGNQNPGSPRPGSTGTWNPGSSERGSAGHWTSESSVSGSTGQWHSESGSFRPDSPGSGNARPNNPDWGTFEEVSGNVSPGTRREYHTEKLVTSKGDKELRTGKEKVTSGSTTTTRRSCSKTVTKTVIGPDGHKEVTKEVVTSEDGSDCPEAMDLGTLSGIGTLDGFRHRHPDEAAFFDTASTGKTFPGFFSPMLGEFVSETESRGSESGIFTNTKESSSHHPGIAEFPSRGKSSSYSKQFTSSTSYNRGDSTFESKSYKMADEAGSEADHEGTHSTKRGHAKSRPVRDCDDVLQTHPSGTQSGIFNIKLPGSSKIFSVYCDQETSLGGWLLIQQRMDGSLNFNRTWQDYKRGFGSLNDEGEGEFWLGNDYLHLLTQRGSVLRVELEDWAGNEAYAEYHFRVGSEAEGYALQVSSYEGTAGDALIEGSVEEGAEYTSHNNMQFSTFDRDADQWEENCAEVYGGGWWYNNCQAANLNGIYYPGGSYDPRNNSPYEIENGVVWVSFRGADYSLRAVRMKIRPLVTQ
Sequence of human fibrinogen, depleted of fibronectin and plasminogen (human) (P02675 45-491, chain 2 of 3, further chain): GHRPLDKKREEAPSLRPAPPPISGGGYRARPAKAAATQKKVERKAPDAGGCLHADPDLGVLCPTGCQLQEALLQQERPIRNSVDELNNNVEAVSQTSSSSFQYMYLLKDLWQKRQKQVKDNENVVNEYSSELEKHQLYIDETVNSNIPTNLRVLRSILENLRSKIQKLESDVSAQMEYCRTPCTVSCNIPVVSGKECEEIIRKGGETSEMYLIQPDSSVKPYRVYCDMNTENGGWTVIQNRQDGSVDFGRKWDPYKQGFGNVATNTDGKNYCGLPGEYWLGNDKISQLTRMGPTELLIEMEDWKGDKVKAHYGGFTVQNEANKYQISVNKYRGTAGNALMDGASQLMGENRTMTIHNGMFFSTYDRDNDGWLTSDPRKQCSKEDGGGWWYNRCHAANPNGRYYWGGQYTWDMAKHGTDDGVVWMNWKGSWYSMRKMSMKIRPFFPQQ
Sequence of human fibrinogen, depleted of fibronectin and plasminogen (human) (P02679 27-453, chain 3 of 3, further chain): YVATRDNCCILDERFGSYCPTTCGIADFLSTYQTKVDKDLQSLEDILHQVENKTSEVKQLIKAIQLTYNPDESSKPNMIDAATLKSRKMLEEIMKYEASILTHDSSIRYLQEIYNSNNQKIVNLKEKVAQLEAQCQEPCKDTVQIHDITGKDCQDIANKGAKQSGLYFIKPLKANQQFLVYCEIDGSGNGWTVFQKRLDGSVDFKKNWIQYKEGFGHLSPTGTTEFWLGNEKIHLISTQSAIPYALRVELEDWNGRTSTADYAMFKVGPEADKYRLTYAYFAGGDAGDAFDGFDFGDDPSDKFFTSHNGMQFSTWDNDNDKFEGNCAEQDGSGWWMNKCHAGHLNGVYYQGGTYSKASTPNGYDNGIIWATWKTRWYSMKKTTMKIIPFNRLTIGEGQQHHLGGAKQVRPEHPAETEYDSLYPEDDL
Sequence of fibrin monomer with both fibrinopeptides A and B cleaved (human) (P02671 36-866, chain 1 of 3): as the sequence (P02671 36-866, chain 1 of 3) above
Sequence of fibrin monomer with both fibrinopeptides A and B cleaved (human) (P02675 45-491, chain 2 of 3, further chain): as the sequence (P02675 45-491, chain 2 of 3, further chain) above
Sequence of fibrin monomer with both fibrinopeptides A and B cleaved (human) (P02679 27-453, chain 3 of 3, further chain): as the sequence (P02679 27-453, chain 3 of 3, further chain) above

In the case of “GY^715 WALLITIADAKEFAKF^730 [β3 mutant 2]”, the “Overall activity relative to the wild-type counterpart” value in [1] (skelemin binding and inhibition) is reported as “residual activity”. On skelemin fragment [2], the “Binding of [125I]skelemin to immobilized peptide” value (“Binding of [125I]skelemin” for short) is recorded as “still further loss”.

With “GY^715 WALLITIADRKEFAKF^730 [β3 mutant 1]”, the “Binding of [125I]skelemin” value at skelemin fragment [2] was “reduced level of skelemin binding”.

Take “KVGFFKANAPALEEDDEEGE [mutant αIIb peptide]”: the “Binding to skelemin coupled to the chip (SPR)” value on skelemin fragment [3] was “did not bind”. In addition, the “Inhibition of skelemin binding to αIIbβ3 prebound to ligands” value in [1] (mutant peptide) is reported as “did not inhibit”. Besides, the “Binding of [125I]skelemin” value on skelemin fragment [2] is “lost the ability to bind”.

With “platelet integrin αIIbβ3 (from UniProt P05106 27-788) (complex)”, the amount of αIIbβ3 bound in assay [4], in assay [5] and in [6] was 76 ng throughout.

B1: recombinant fragment spanning immunoglobulin C2-like motifs 3–7 of mouse skelemin (domain or fragment)
chain: T1 sequence (Q62234 1113-1666)
modifications: 125I label (IODO-GEN) where used as [125I]skelemin
The molecule B1 showed a reduction of binding against the wild-type peptide in [7] of 70%. Further, the reduction of binding against the wild-type peptide in [8] is 70%. This molecule displayed a reduction of binding against the wild-type peptide in [9] of 40 to 50%. In addition, in assay [10], the Kd, high-affinity class of binding sites is 123 nM; the Kd, low-affinity class of binding sites amounted to 1.1 µM; the N, high-affinity interaction (skelemin to receptor) (skelemin per receptor) amounted to 1; the N, low-affinity interaction (skelemin to receptor) (skelemin per receptor) worked out at 0.33.

B2: skelemin fragment: recombinant fragment spanning immunoglobulin C2-like motifs 3–7 of mouse skelemin, residues 1113–1666 (protein)
chain: T1 sequence (Q62234 1113-1666)
modifications: 125I label (IODO-GEN) where used as [125I]skelemin; left off: GST, end not stated, cleaved
For B2, in the assay with αIIbβ3 [11], the “Skelemin binding to αIIbβ3 immobilized directly on plastic” value is recorded as “small amount”. For the same molecule, the “Interaction of resting soluble αIIbβ3 with immobilized skelemin fragment” value in the assay with αIIbβ3 [12] (resting integrin, various concentrations) is “No interaction was detected”. For the same molecule, the “Binding of DTT-treated soluble αIIbβ3 to immobilized skelemin fragment” value in the assay on αIIbβ3 [12] (αIIbβ3 activated with 3 mM DTT 15 min at 4 °C, 0-500 μg/mL) was “did not bind”.
